Results reported in ChEMBL document CHEMBL4138062, “Pyrazolobenzothiazine-based carbothioamides as new structural leads for the inhibition of monoamine oxidases: design, synthesis, in vitro bioevaluation and molecular docking studies” (Medchemcomm, 2017).

Tests used:
[1] = target: T1, Amine oxidase [flavin-containing] A (Homo sapiens, UniProt P21397); assay: Inhibition of human MAOA at 0.1 mM pre-incubated for 10 mins before p-tyramine substrate addition and measured after 10 mins by amplex red reagent-based microplate fluorescence reader analysis
T1 sequence (P21397 whole entry): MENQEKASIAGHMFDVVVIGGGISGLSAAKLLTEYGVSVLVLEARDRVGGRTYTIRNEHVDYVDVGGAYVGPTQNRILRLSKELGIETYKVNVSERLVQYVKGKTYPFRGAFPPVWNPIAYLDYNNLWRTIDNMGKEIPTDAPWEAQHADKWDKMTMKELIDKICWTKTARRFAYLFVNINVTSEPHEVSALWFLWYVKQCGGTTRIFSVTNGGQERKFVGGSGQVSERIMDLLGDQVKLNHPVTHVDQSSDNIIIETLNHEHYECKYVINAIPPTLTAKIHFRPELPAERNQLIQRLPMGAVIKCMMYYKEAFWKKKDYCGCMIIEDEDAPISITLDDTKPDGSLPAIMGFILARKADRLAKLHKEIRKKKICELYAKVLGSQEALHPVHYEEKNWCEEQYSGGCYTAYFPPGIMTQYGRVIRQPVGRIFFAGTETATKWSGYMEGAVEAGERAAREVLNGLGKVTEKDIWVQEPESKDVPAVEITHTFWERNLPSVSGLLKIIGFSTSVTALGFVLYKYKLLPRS
Summary of the method: (§1)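 The reaction in 50 mM phosphate buffer (pH 7.4) was preincubated with enzyme and test compound at 37 °C for 10 min. p-Tyramine (3 mM solution) and Amplex Red reagent were then added, and the mix was held at 37 °C for 10 min. Resorufin fluorescence (ex 544, em 590 nm) from H2O2 was read. Percent inhibition was taken at 100 μM final concentration, in triplicate.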

[2] = target: T2, Amine oxidase [flavin-containing] B (Homo sapiens, UniProt P27338); assay: Inhibition of human MAOB at 0.1 mM pre-incubated for 10 mins before p-tyramine substrate addition and measured after 10 mins by amplex red reagent-based microplate fluorescence reader analysis; summary of the method: as §1
T2 sequence (P27338 whole entry): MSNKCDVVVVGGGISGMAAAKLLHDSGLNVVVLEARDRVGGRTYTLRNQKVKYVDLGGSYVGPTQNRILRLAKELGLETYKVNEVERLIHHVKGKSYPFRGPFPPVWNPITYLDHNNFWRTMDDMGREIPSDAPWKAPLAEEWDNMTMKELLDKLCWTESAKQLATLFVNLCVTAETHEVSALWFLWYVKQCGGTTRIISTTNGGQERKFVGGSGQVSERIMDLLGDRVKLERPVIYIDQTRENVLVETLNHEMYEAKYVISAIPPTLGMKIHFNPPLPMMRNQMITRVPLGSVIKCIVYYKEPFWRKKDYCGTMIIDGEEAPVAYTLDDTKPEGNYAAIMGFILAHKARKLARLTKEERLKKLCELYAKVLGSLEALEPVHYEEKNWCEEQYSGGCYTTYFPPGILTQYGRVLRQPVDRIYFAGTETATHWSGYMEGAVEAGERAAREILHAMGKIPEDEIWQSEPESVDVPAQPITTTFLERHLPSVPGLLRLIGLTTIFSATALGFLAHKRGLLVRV

[3] = target: T1, Amine oxidase [flavin-containing] A; assay: Inhibition of human MAOA pre-incubated for 10 mins before p-tyramine substrate addition and measured after 10 mins by amplex red reagent-based microplate fluorescence reader analysis
[4] = target: T2, Amine oxidase [flavin-containing] B

Compound	inhibition at 100 µM [1] [%]	inhibition at 100 µM [2] [%]	IC50 [3] [µM]	IC50 [4] [µM]	inhibition (INH) ([1]; 100 µM) [%]	inhibition (INH) ([2]; 100 µM) [%]
Cc1c2c(nn1-c1ccc(/C=N/NC(=S)NCN3CCOCC3)cc1)-c1ccccc1S(=O)(=O)N2C	> 50	> 50	64.8	4.34	–	–
Cc1cccc(C)c1NC(=S)N/N=C/c1ccc(-n2nc3c(c2-c2ccccc2)N(C)S(=O)(=O)c2ccccc2-3)cc1	> 50	> 50	65.7	0.77	–	–
CN1c2c(nn(-c3ccc(/C=N/NC(=S)Nc4ccccc4)cc3)c2-c2ccccc2)-c2ccccc2S1(=O)=O	> 50	> 50	27.2	2.49	–	–
Cc1c2c(nn1-c1ccc(/C=N/NC(N)=S)cc1)-c1ccccc1S(=O)(=O)N2C	> 50	36	31.2	–	–	–
CN1c2c(nn(-c3ccc(/C=N/NC(=S)NCc4ccccc4)cc3)c2-c2ccccc2)-c2ccccc2S1(=O)=O	> 50	> 50	10.6	0.64	–	–
Cc1c2c(nn1-c1ccc(/C=N/NC(=S)NCc3ccccc3)cc1)-c1ccccc1S(=O)(=O)N2C	> 50	> 50	76.2	4.72	–	–
CN1c2c(nn(-c3ccc(/C=N/NC(=S)Nc4cccc(F)c4)cc3)c2-c2ccccc2)-c2ccccc2S1(=O)=O	> 50	> 50	9.02	1.76	–	–
Cc1c2c(nn1-c1ccc(/C=N/NC(=S)Nc3ccc(F)cc3)cc1)-c1ccccc1S(=O)(=O)N2C	> 50	41	30.2	–	–	–
Cc1cccc(C)c1NC(=S)N/N=C/c1ccc(-n2nc3c(c2C)N(C)S(=O)(=O)c2ccccc2-3)cc1	–	–	–	–	> 50	> 50
Cc1ccc(NC(=S)N/N=C/c2ccc(-n3nc4c(c3-c3ccccc3)N(C)S(=O)(=O)c3ccccc3-4)cc2)c(C)c1	> 50	> 50	9.15	0.75	–	–
CCc1ccc(NC(=S)N/N=C/c2ccc(-n3nc4c(c3-c3ccccc3)N(C)S(=O)(=O)c3ccccc3-4)cc2)cc1	> 50	> 50	8.18	0.02	–	–
CN1c2c(nn(-c3ccc(/C=N/NC(=S)Nc4ccccc4Cl)cc3)c2-c2ccccc2)-c2ccccc2S1(=O)=O	> 50	> 50	33.8	0.68	–	–

Continued by falling IC50 [3], values first:

inhibition at 100 µM [1] [%]	inhibition at 100 µM [2] [%]	IC50 [3] [µM]	IC50 [4] [µM]	inhibition (INH) ([1]; 100 µM) [%]	inhibition (INH) ([2]; 100 µM) [%]	Compound
> 50	> 50	7.73	20.9	–	–	CN1c2c(nn(-c3ccc(/C=N/NC(=S)Nc4cccc(Cl)c4)cc3)c2-c2ccccc2)-c2ccccc2S1(=O)=O
> 50	> 50	4.06	6.21	–	–	Cc1c2c(nn1-c1ccc(/C=N/NC(=S)Nc3ccccc3Cl)cc1)-c1ccccc1S(=O)(=O)N2C
> 50	> 50	3.69	4.15	–	–	Cc1c2c(nn1-c1ccc(/C=N/NC(=S)Nc3ccccc3)cc1)-c1ccccc1S(=O)(=O)N2C
> 50	> 50	3.49	0.43	–	–	Cc1c2c(nn1-c1ccc(/C=N/NC(=S)Nc3ccc(Cl)cc3)cc1)-c1ccccc1S(=O)(=O)N2C
> 50	> 50	3.07	2.99	–	–	CN1c2c(nn(-c3ccc(/C=N/NC(=S)NCN4CCOCC4)cc3)c2-c2ccccc2)-c2ccccc2S1(=O)=O
> 50	> 50	2.33	6.99	–	–	CN1c2c(nn(-c3ccc(/C=N/NC(=S)Nc4ccc(F)cc4)cc3)c2-c2ccccc2)-c2ccccc2S1(=O)=O
> 50	> 50	2.06	3.27	–	–	CN1c2c(nn(-c3ccc(/C=N/NC(=S)Nc4ccc(Cl)cc4)cc3)c2-c2ccccc2)-c2ccccc2S1(=O)=O
> 50	> 50	1.77	2.91	–	–	CCc1ccc(NC(=S)N/N=C/c2ccc(-n3nc4c(c3C)N(C)S(=O)(=O)c3ccccc3-4)cc2)cc1
> 50	> 50	1.42	3.83	–	–	Cc1c2c(nn1-c1ccc(/C=N/NC(=S)Nc3ccccc3F)cc1)-c1ccccc1S(=O)(=O)N2C
> 50	> 50	1.13	0.11	–	–	Cc1ccc(NC(=S)N/N=C/c2ccc(-n3nc4c(c3C)N(C)S(=O)(=O)c3ccccc3-4)cc2)c(C)c1
> 50	> 50	1.11	2.89	–	–	Cc1c2c(nn1-c1ccc(/C=N/NC(=S)Nc3cccc(Cl)c3)cc1)-c1ccccc1S(=O)(=O)N2C
> 50	> 50	0.97	2.39	–	–	CN1c2c(nn(-c3ccc(/C=N/NC(N)=S)cc3)c2-c2ccccc2)-c2ccccc2S1(=O)=O
> 50	19	0.54	–	–	–	CN1c2c(nn(-c3ccc(/C=N/NC(=S)Nc4ccccc4F)cc3)c2-c2ccccc2)-c2ccccc2S1(=O)=O
> 50	> 50	0.47	1.68	–	–	Cc1c2c(nn1-c1ccc(/C=N/NC(=S)Nc3cccc(F)c3)cc1)-c1ccccc1S(=O)(=O)N2C
> 50	> 50	0.01	3.13	–	–	Cc1ccccc1NC(=S)N/N=C/c1ccc(-n2nc3c(c2C)N(C)S(=O)(=O)c2ccccc2-3)cc1
> 50	> 50	0.003	29.5	–	–	Cc1ccc(NC(=S)N/N=C/c2ccc(-n3nc4c(c3C)N(C)S(=O)(=O)c3ccccc3-4)cc2)cc1
